Results from different studies.
Target: Calcium/calmodulin-dependent protein kinase type II subunit delta (CAMK2D, Homo sapiens, UniProt Q13557)

Structure (SMILES) | test | setting | endpoint | result
Cn1cncc1[C@@](O)(COc1ccc(C#N)cc1-c1ccc(OC(F)(F)F)cc1)c1ccc(C#N)cc1 | cell-free assay, competition with immobilised ligand | 1 µM | remaining binding | 95%
Cn1cc(-c2cccc(N3CCc4c(sc5c4CC(C)(C)C5)C3=O)c2CO)cc(Nc2ccncn2)c1=O | enzyme activity, inhibitor | 1 µM | inhibition | 3%
Nc1ncc(-c2nc(N3CCOCC3)nc(N3CCOCC3)n2)c(C(F)F)n1 | binding, competition with immobilised ligand | 10 µM | remaining binding | 66%
Cn1cc(-c2cc(F)cc(N3CCn4c(cc5c4CCCC5)C3=O)c2CO)cc(Nc2ccc(N3CCN(C4COC4)CC3)cn2)c1=O | enzyme activity, inhibitor | 0.1 µM | inhibition | 11%
O=c1[nH]c2ccccc2n1C1CCN(Cc2ccc(-c3[nH]c4cc5ncnc5cc4nc3-c3ccccc3)cc2)CC1 | cell-free assay | 0.5 µM | remaining signal | 97.7%
COc1ncccc1-c1cnn2ccc(N3CCN(C(=O)OC(C)C)CC3)nc12 | binding, competition with immobilised ligand | 1 µM | remaining binding | 83%
Cc1nn(C)cc1-c1nc2c(N3CCN(Cc4ccc(Cl)cc4)CC3)c(Cl)cnc2[nH]1 | binding, competition with immobilised ligand | 1 µM | remaining binding | 94%
CC(C)(C)c1cc(C=C(C#N)C#N)cc(Br)c1O | enzyme activity, inhibitor | 0.5 µM | remaining activity | 96%
